Results on 20 compounds are retold here after ChEMBL document CHEMBL4706622, “Comparative study between the anti-P. falciparum activity of triazolopyrimidine, pyrazolopyrimidine and quinoline derivatives and the identification of new PfDHODH inhibitors” (Eur J Med Chem, 2021).

What is called inhibition is the share of the control response that was lost under treatment. Usually IC50 stands for the concentration needed to halve the response being measured.

The subject of data set [1] is Plasmodium falciparum. Put plainly: Inhibition of Plasmodium falciparum DHODH (159- 569 aa) expressed in Escherichia coli BL21(DE3) cells assessed as 2,6-dichloroindophenol reduction at 50 uM by colorimetric method. The essentials: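 First-stage PfDHODH screen at a single compound concentration of 50 µM, reported as % inhibition. Compounds giving ≥80% inhibition went on to IC50 determination. The PfDHODH final concentration in the inhibition assay was 50 nM.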

The nature of data set [2]: Inhibition of Plasmodium falciparum DHODH (159- 569 aa) expressed in Escherichia coli BL21(DE3) cells assessed as 2,6-dichloroindophenol reduction by colorimetric method. The gist of the method: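 Second-stage PfDHODH IC50 determination from concentration–response curves, run only on compounds giving ≥80% inhibition at 50 µM in the single-point screen. PfDHODH final concentration was 50 nM. IC50 was not assigned where substrate consumption could not be measured at some concentrations on the curve.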

The subject of data set [3] is Plasmodium falciparum. Description: Antimalarial activity against CQ-sensitive Plasmodium falciparum 3D7 infected in erythrocytes by SYBR Green dye based fluorescence assay. Format: functional, organism-based.
The target of data set [4] is Dihydroorotate dehydrogenase (quinone), mitochondrial (Homo sapiens) (UniProt Q02127). Put plainly: Inhibition of human DHODH assessed as 2,6-dichloroindophenol reduction at 50 uM by colorimetric method. The gist of the method: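 First-stage HsDHODH screen at a single compound concentration of 50 µM, reported as % inhibition. It was run in parallel with the PfDHODH screen.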

A short description of data set [5]: Selectivity index, ratio of IC50 for cytotoxicity against human HepG2 cells to IC50 for antimalarial activity against Plasmodium falciparum 3D7. Format: toxicity, cell-based. The settings on record: read-out: Ratio IC50.
The subject of the next data set is HepG2. Description: Cytotoxicity against human HepG2 cells assessed as cell viability after 72 hrs by MTT assay. The class given is cell-based. The settings on record: HepG2, 72 h. On the technique in general: Formazan colour is commonly taken as a measure of viable cells.

Dihydroorotate dehydrogenase (quinone), mitochondrial (Homo sapiens), sequence (Q02127 whole entry): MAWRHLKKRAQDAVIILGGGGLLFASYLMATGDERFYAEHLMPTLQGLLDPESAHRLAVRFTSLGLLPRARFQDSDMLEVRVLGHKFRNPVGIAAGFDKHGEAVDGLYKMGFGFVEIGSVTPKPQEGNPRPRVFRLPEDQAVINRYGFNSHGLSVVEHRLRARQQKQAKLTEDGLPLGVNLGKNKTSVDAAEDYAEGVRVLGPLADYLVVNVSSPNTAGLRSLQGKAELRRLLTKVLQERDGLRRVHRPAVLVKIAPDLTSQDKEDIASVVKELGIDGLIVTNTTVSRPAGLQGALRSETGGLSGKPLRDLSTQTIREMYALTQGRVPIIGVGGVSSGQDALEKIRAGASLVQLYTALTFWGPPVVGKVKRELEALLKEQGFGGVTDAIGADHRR

Consider `Cc1cc(Nc2ccc(S(=O)(=O)Nc3ccc(Cl)cc3)cc2)n2nc(C)cc2n1`, for which the inhibition was determined as 25% in the data set on Plasmodium falciparum [1] and 0% in data set [4]. In addition, the figures for the 50% inhibitory concentration (IC50) (in data set [2]; with Plasmodium falciparum [3]) were more than 50 µM and more than 10 µM, respectively.
Turning to `Cc1cc(Nc2ccc(S(=O)(=O)Nc3ccccc3)cc2)n2nc(C)cc2n1`, the inhibition with Plasmodium falciparum [1] worked out at 25%; in data set [4] it was 0%. The concentration for half-maximal inhibition (IC50) in data set [2] is more than 50 µM; in the data set with HepG2, 27 µM; with Plasmodium falciparum [3] it was 2.8 µM. In addition, in data set [5], the selectivity ratio turned out to be 9.6.
In the case of `Cc1cc(Nc2ccc(S(=O)(=O)Nc3ccc4ccccc4c3)cc2)n2nc(C)cc2n1`, the inhibition with Plasmodium falciparum [1] came to 25%; in data set [4] it was 0%. The values for the IC50 (in data set [2]; in the data set on Plasmodium falciparum [3]) were more than 50 µM and more than 10 µM, respectively.
For the compound `Cc1cc(Nc2ccc(S(=O)(=O)Nc3ccc4ccccc4c3)cc2)n2nc(C)nc2n1`, the IC50 was 0.4 µM in data set [2], 56 µM in the data set on HepG2 and 0.64 µM in the data set with Plasmodium falciparum [3]. Besides, the selectivity ratio in data set [5] came to 87.4. Also, in data set [4], the inhibition worked out at 0%.
Consider `Cc1cc(Nc2ccc(S(=O)(=O)Nc3ccccc3)cc2)n2nc(C(F)(F)F)nc2n1`, for which the inhibition was less than 80% with Plasmodium falciparum [1] and 0% in data set [4]. For the same compound, the results for the IC50 (in data set [2]; in the data set with HepG2; with Plasmodium falciparum [3]) were more than 50 µM, 92 µM and 1.3 µM, respectively. In data set [5], the selectivity ratio is more than 70.
In the case of `Cc1cc(Nc2ccc(S(=O)(=O)Nc3ccccc3)cc2)n2nc(C)nc2n1`, the 50% inhibitory concentration (IC50) in data set [2] was more than 50 µM; in the data set on HepG2 it was 193 µM; in the data set with Plasmodium falciparum [3], 6.9 µM. Further, in data set [5], the selectivity ratio worked out at 28. The inhibition in data set [4] stood at 0%.
With `Cc1cc(Nc2ccc(S(=O)(=O)Nc3ccc(F)cc3)cc2)n2nc(C)cc2n1`, the inhibition was determined as 25% with Plasmodium falciparum [1] and 0% in data set [4]. The concentration for half-maximal inhibition (IC50) is more than 50 µM in data set [2] and more than 10 µM in the data set on Plasmodium falciparum [3].
For the compound `COc1ccc(NS(=O)(=O)c2ccc(Nc3cc(C)nc4nc(C)nn34)cc2)cc1`, the IC50 came to 1.3 µM in data set [2], 170 µM with HepG2 and 4 µM in the data set with Plasmodium falciparum [3]. In addition, the selectivity ratio in data set [5] worked out at 42.5. Also, the inhibition in data set [4] was found to be 0%.
On the same counts, the results for `Cc1ccc(NS(=O)(=O)c2ccc(Nc3cc(C)nc4nc(C(F)(F)F)nn34)cc2)cc1` are 0.8 µM, 54 µM, 0.032 µM, 1690 and 0%.
Taken in the same sequence, the figures for `COc1ccc(NS(=O)(=O)c2ccc(Nc3cc(C)nc4nc(C(F)(F)F)nn34)cc2)cc1` were 0.21 µM, 93 µM, 0.8 µM, more than 114 and 0%.
On the same counts, the results for `Cc1cc(Nc2ccc(S(=O)(=O)Nc3ccc(F)cc3)cc2)n2ncnc2n1` are 0.3 µM, 367 µM, 2 µM, more than 187 and 0%.
As for `Cc1ccc(NS(=O)(=O)c2ccc(Nc3cc(C)nc4cc(C)nn34)cc2)cc1`, the inhibition came to 25% in the data set on Plasmodium falciparum [1] and 0% in data set [4]. Also, the results for the IC50 (in data set [2]; in the data set with Plasmodium falciparum [3]) were more than 50 µM and more than 10 µM, respectively.
On the same counts, the results for `COc1ccc(NS(=O)(=O)c2ccc(Nc3cc(C)nc4cc(C)nn34)cc2)cc1` are 25%, 0%, more than 50 µM and more than 10 µM.
`Cc1cc(Nc2ccc(S(=O)(=O)Nc3ccc(C(F)(F)F)cc3)cc2)n2nc(C)cc2n1`: the inhibition in the data set with Plasmodium falciparum [1] was 25%; in data set [4], 0%. In addition, the concentration for half-maximal inhibition (IC50) in data set [2] was more than 50 µM; with HepG2, 42 µM; in the data set with Plasmodium falciparum [3] it was 8 µM. Further, the selectivity ratio in data set [5] came to 5.25.
With `Cc1cc(Nc2ccc(S(=O)(=O)Nc3ccc4ccccc4c3)cc2)n2ncnc2n1`, the IC50 in data set [2] was 0.3 µM; in the data set on HepG2 it was 56 µM; in the data set with Plasmodium falciparum [3] it was 0.23 µM. For the same compound, in data set [5], the selectivity ratio stood at 243. Besides, in data set [4], the inhibition was 0%.
On the same counts, the results for `Cc1cc(Nc2ccc(S(=O)(=O)Nc3ccc(C(F)(F)F)cc3)cc2)n2nc(C(F)(F)F)nc2n1` are more than 50 µM, 90 µM, 0.03 µM, 3000 and 0%.
On the same counts, the results for `Cc1cc(Nc2ccc(S(=O)(=O)Nc3ccc(C(F)(F)F)cc3)cc2)n2ncnc2n1` are more than 50 µM, more than 100 µM, 0.15 µM, more than 667 and 0%.
On the same counts, the results for `Cc1cc(Nc2ccc(S(=O)(=O)Nc3ccc(F)cc3)cc2)n2nc(C(F)(F)F)nc2n1` are 0.5 µM, 101 µM, 0.086 µM, 1170 and 0%.
In the case of `Cc1ccc(NS(=O)(=O)c2ccc(Nc3cc(C)nc4ncnn34)cc2)cc1`, the figures for the IC50 (in data set [2]; in the data set on HepG2; in the data set on Plasmodium falciparum [3]) were 0.41 µM, 367 µM and 0.5 µM, respectively. Further, in data set [5], the selectivity ratio was more than 728. For the same compound, the inhibition in data set [4] was determined as 0%.
Taken in the same sequence, the figures for `Cc1cc(Nc2ccc(S(=O)(=O)Nc3ccc(F)cc3)cc2)n2nc(C)nc2n1` were 1 µM, 150 µM, 2.7 µM, 55.6 and 0%.
